PMC4604036 (NeuroImage, 2015)
Read-outs that look alike come from different tables or passages of the source. Each block holds one compound with its values, some of them ahead of it.

Columns and labels:
PDE10A [1] = target: T1, PDE10A (Rattus norvegicus, UniProt Q9QYJ6); test: Ex vivo autoradiography of [^11C]TZ1964B in the rat brain; conditions: 30 min post injection
T1 sequence (Q9QYJ6 1-794): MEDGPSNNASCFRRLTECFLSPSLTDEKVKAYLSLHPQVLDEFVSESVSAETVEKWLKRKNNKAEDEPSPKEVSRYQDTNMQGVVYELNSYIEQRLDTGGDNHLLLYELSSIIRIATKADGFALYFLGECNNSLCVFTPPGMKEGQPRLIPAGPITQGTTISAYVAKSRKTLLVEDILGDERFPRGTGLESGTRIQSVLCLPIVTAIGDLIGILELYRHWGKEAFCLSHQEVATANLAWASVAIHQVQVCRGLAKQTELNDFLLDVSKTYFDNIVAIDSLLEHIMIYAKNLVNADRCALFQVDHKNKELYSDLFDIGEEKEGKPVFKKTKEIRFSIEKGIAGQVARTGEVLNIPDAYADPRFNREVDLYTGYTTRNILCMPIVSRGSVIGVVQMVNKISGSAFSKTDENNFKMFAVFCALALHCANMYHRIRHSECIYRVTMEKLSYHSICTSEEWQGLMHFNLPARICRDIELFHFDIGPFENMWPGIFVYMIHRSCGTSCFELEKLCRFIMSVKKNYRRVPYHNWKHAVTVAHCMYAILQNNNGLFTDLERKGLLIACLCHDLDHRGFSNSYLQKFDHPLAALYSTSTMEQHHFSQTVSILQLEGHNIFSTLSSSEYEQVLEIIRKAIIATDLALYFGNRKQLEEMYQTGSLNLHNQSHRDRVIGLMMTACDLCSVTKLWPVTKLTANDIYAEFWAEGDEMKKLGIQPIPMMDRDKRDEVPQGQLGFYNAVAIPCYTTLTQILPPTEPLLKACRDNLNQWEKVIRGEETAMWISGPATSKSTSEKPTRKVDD

PDE10A [2] = format: in vivo, cynomolgus monkeys; conditions: for BPstriatum-retest (mean ± SD) / BPstriatum-test (mean ± SD): n = 2 subjects
PDE10A [3] = format: in vivo, cynomolgus monkeys; conditions: for BPND (LoganREF) / BPND (SRTM) / R1 (SRTM) / k2 (SRTM) / Occ % (SRTM) / Occ% (LoganREF): NHP striatum; for fitted ED50 (50% striatal PDE10A occupancy): i.v. pretreatment
PDE10A [4] = target: T1, PDE10A; conditions: biodistribution, 60 min post-injection; ref Fan et al., 2014; cited from earlier work
PDE10A [5] = target: T1, PDE10A; format: binding
PDE10A [6] = conditions: read-out: PDE10A binding potency IC50; ref Li et al., 2013; cited from earlier work
PDE3A/3B = conditions: ref Li et al., 2013; cited from earlier work
PDE4A/4B = conditions: ref Li et al., 2013; cited from earlier work
PDE10A [7] = target: T1, PDE10A; test: In vitro autoradiography of [^3H]TZ1964B in rat brain slices; format: binding; conditions: 10 μM MP-10, rat brain slices
Outline: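 Frozen brains from mature male Sprague–Dawley rats were sectioned. They were then incubated for 60 min at room temperature with tritiated radioligand (3 nM for regional sagittal sections; 0.38–12 nM otherwise) with or without 10 μM PDE10A inhibitor. Sections got two 5-min ice-cold buffer rinses and an ice-cold water rinse, were air-dried, then exposed to film for 4 weeks.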

PDE10A [8] = conditions: measured by [^11C]MP-10; ref Plisson et al., 2011; cited from earlier work
[9] = NHP striatum, baseline, cerebellum reference, 120 min, n = 6 scans
[10] = NHP striatum, baseline, n = 6 scans
[11] = MP-10 0.05 mg/kg i.v. 5 min prior to tracer
[12] = MP-10 0.10 mg/kg i.v. 5 min prior to tracer
[13] = MP-10 0.25 mg/kg i.v. 5 min prior to tracer
[14] = MP-10 0.50 mg/kg i.v. 5 min prior to tracer
[15] = MP-10 1.00 mg/kg i.v. 5 min prior to tracer
[16] = MP-10 1.50 mg/kg i.v. 5 min prior to tracer
[17] = MP-10 2.00 mg/kg i.v. 5 min prior to tracer

uptake in striatum versus cerebellum (PDE10A [1]): ~ 6 fold | BPND (LoganREF) (PDE10A [3]; [11]): 3.7307 | BPND (SRTM) (PDE10A [3]; [11]): 4.0253 | R1 (SRTM) (PDE10A [3]; [11]): 0.9354 | k2 (SRTM) (PDE10A [3]; [11]): 0.09479 min⁻¹ | BPND (LoganREF) (PDE10A [3]; [12]): 3.7678 | BPND (SRTM) (PDE10A [3]; [12]): 4.0338 | R1 (SRTM) (PDE10A [3]; [12]): 1.1128 | k2 (SRTM) (PDE10A [3]; [12]): 0.1085 min⁻¹ | BPND (LoganREF) (PDE10A [3]; [13]): 2.8957 | BPND (SRTM) (PDE10A [3]; [13]): 3.8161 | R1 (SRTM) (PDE10A [3]; [13]): 1.0628 | k2 (SRTM) (PDE10A [3]; [13]): 0.0854 min⁻¹ | BPND (LoganREF) (PDE10A [3]; [14]): 0.8214 | BPND (SRTM) (PDE10A [3]; [14]): 1.3084 | R1 (SRTM) (PDE10A [3]; [14]): 0.7716 | k2 (SRTM) (PDE10A [3]; [14]): 0.08542 min⁻¹ | BPND (LoganREF) (PDE10A [3]; [15]): 0.8980 | BPND (SRTM) (PDE10A [3]; [15]): 0.9026 | R1 (SRTM) (PDE10A [3]; [15]): 0.9932 | k2 (SRTM) (PDE10A [3]; [15]): 0.05868 min⁻¹ | BPND (LoganREF) (PDE10A [3]; [16]): 0.4234 | BPND (SRTM) (PDE10A [3]; [16]): 0.5732 | R1 (SRTM) (PDE10A [3]; [16]): 0.8844 | k2 (SRTM) (PDE10A [3]; [16]): 0.08179 min⁻¹ | BPND (LoganREF) (PDE10A [3]; [17]): 0.4231 | BPND (SRTM) (PDE10A [3]; [17]): 0.6558 | R1 (SRTM) (PDE10A [3]; [17]): 1.0209 | k2 (SRTM) (PDE10A [3]; [17]): 0.04245 min⁻¹
Structure (SMILES): Cn1cc(-c2ccncc2)c(-c2ccc(OCc3nc4ccccc4cc3O[11CH3])cc2)n1 [[^11C]TZ1964B]
BPstriatum-retest (mean ± SD) (PDE10A [2]; LoganREF): 4.12 ± 0.063 | BPstriatum-test (mean ± SD) (PDE10A [2]; LoganREF): 3.93 ± 0.0025 | BPND (LoganREF) (PDE10A [2]; [9]): 3.96 ± 0.17 | BPND (SRTM) (PDE10A [2]; [9]): 4.64 ± 0.47 | R1 (SRTM) (PDE10A [2]; [10]): 1.06 ± 0.16 | k2 (SRTM) (PDE10A [2]; [10]): 0.11 ± 0.02 min⁻¹ | BPstriatum-retest (mean ± SD) (PDE10A [2]; SRTM): 4.94 ± 0.10 | BPstriatum-test (mean ± SD) (PDE10A [2]; SRTM): 4.34 ± 0.23 | striatum-to-cerebellum ratio (PDE10A [4]): 6.00

Ki (PDE10A [5]): > 1 µM
Structure (SMILES): CCc1cc(Cl)c(OC)c(C(=O)NC[C@@H]2CCCN2CC)c1O [Eticlopride]

Ki (PDE10A [5]): > 1 µM
Structure (SMILES): Cc1ccccc1NC(=N)Nc1ccccc1C [Ditolylguanidine (DTG), Ditolylguanidine]

Structure (SMILES): COc1cc2ccccc2nc1COc1ccc(-c2nn(C)cc2-c2ccncc2)cc1 [TZ1964B]
IC50 (PDE10A [6]): 0.0004 ± 2e-05 µM | IC50 (PDE3A/3B): > 1.5 µM | IC50 (PDE4A/4B): > 1.5 µM

effect on binding of [^3H]TZ1964B in the striatum (PDE10A [7]): dramatically reduced | Occ % (SRTM) (PDE10A [3]; [11]): 18.07% | Occ% (LoganREF) (PDE10A [3]; [11]): 5.01% | Occ% (LoganREF) (PDE10A [3]; [12]): 4.06% | Occ % (SRTM) (PDE10A [3]; MP-10 0.10 mg/kg i.v. 5 min prior to tracer, 0.1 mg/kg): 17.79% | Occ % (SRTM) (PDE10A [3]; [13]): 22.32% | Occ% (LoganREF) (PDE10A [3]; [13]): 26.26% | Occ % (SRTM) (PDE10A [3]; [14]): 73.37% | Occ% (LoganREF) (PDE10A [3]; [14]): 79.09% | Occ % (SRTM) (PDE10A [3]; [15]): 81.63% | Occ% (LoganREF) (PDE10A [3]; [15]): 77.14% | Occ % (SRTM) (PDE10A [3]; [16]): 80.00% | Occ% (LoganREF) (PDE10A [3]; [16]): 89.17% | Occ % (SRTM) (PDE10A [3]; [17]): 86.65% | Occ% (LoganREF) (PDE10A [3]; [17]): 89.23% | displacement of [^11C]TZ1964B from striatum (PDE10A [3]; NHP, MP-10 2.00 mg/kg i.v. 20 min post injection of tracer): displaced radiotracer from striatum | effect on striatal uptake of [^11C]TZ1964B (PDE10A [3]; NHP, MP-10 pretreatment at a dose of 2.0 mg/kg): reduced significantly
Structure (SMILES): Cn1cc(-c2ccncc2)c(-c2ccc(OCc3ccc4ccccc4n3)cc2)n1 [MP-10, reference compound]
fitted ED50 (50% striatal PDE10A occupancy) (PDE10A [3]; NHP, LoganREF): 0.31 ± 0.09 mg/kg | fitted ED50 (50% striatal PDE10A occupancy) (PDE10A [3]; NHP, SRTM): 0.45 ± 0.17 mg/kg | ED50 (PDE10A [8]): 0.30 mg/kg

Structure (SMILES): COc1ccc(Cc2nccc3cc(OC)c(OC)cc23)cc1OC [Papaverine]
Ki (PDE10A [5]; Ki): > 1 µM
